{"source": "paper PMC10213863", "about": "(Cell Reports Medicine, 2023)", "key": {"TLR8": {"biological_target": "T1, TLR8 (Homo sapiens, UniProt Q9NR97)", "T1 sequence (Q9NR97 27-1041)": "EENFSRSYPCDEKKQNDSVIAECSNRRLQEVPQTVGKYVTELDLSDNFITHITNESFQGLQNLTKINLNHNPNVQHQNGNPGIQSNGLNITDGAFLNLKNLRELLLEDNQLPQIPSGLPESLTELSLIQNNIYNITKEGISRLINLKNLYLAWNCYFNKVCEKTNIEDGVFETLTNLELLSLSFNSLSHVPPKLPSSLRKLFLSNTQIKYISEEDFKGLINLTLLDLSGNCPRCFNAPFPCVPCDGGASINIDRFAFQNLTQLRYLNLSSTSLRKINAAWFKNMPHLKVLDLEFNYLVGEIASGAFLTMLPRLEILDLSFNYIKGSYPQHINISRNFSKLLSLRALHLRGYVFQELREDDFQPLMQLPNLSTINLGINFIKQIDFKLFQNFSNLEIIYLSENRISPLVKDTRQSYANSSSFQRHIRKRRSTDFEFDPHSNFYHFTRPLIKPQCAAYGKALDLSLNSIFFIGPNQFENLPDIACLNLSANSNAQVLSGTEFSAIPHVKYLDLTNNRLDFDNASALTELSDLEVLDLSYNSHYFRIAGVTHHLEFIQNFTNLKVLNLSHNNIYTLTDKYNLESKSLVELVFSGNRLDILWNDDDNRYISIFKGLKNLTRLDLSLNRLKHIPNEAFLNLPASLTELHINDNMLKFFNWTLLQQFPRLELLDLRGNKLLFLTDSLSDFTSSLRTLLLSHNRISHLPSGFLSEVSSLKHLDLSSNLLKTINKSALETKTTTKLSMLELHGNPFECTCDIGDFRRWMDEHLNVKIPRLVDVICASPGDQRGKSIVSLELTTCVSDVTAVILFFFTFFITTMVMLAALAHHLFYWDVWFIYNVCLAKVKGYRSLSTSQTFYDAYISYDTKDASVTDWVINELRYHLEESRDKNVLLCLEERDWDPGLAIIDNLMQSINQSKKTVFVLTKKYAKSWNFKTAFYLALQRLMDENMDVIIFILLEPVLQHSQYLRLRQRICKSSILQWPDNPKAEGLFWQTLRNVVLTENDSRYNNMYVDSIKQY", "assay": "Human PBMC assay, ssRNA-induced TNF", "type": "cell-based", "outline": "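Human PBMCs were pre-incubated 30 min with test compound, then stimulated with the respective TLR or IL-1R agonist at doses from earlier work. Cytokines in supernatants were quantified by immunoassay. Viability across the dose range was checked by CellTiter-Glo.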"}, "[1]": {"system": "immune-complex stimulated ISG panel in PBMCs", "assay": "Five-gene ISG panel in PBMCs stimulated with SLE immune complexes", "type": "cell-based, human", "settings": "MHV370 0.1 μM", "outline": "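PBMCs were pre-treated 30 min with test compound, HCQ or 0.1% DMSO, then stimulated 20 h with SLE serum pre-complexed with U-937 necrotic extract. RNA was extracted and ISGs quantified by qRT-PCR with the 2−ΔΔCt method against 18S rRNA, using biological replicates. Global ISG induction was derived by normalizing each ISG's relative induction to 100%.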"}, "TLR7": {"biological_target": "T2, TLR7 (Homo sapiens, UniProt Q9NYK1)", "T2 sequence (Q9NYK1 27-1049)": "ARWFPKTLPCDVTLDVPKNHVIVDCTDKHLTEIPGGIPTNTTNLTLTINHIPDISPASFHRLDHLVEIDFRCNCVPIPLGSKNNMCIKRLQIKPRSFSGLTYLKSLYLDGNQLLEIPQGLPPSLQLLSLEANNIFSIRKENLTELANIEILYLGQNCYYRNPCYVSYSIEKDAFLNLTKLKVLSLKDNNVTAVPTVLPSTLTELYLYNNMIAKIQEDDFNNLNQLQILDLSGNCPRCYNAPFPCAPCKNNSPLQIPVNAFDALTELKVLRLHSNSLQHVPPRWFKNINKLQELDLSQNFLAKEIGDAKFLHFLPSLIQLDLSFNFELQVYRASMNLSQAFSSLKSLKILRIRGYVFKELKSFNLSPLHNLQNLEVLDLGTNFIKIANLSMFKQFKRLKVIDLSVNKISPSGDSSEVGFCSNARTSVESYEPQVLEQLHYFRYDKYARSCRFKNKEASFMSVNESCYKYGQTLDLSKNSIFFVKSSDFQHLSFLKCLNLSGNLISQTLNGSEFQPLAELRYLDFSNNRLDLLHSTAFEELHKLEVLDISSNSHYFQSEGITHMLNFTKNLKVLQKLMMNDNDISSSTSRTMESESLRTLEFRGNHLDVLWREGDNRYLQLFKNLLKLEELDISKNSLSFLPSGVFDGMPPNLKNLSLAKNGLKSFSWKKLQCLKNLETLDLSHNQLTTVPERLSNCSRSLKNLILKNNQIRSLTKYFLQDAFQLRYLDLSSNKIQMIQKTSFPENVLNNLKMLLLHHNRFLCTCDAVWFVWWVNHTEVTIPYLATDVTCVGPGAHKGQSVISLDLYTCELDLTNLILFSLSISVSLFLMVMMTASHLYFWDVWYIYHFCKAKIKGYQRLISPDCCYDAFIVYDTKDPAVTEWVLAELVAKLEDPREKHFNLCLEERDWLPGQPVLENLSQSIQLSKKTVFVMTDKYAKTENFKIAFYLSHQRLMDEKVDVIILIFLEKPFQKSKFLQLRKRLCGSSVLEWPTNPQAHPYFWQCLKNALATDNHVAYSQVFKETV", "assay": "Human whole blood assay, ssRNA-IFN-α", "type": "cell-based", "outline": "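Fresh human blood or 129/Sv mouse blood was taken into citrate and diluted 1:1 with RPMI1640. It was pre-incubated 30 min at 37°C, 5% CO2 with increasing concentrations of test compound or 0.25% v/v DMSO (final). Blood was then stimulated with TLR agonists at doses from earlier work, or with R848 (3 μM), and cytokines were quantified. Viability was checked by ATPlite luminescence.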"}}}
{"smiles": "Cc1cc(N2CCc3c(c(C)nn3CC34CCC(NC(=O)[C@@H]5COCCN5)(CC3)CC4)C2)c2cnn(C)c2n1", "note": "[MHV370, (S)-N-(4-((5-(1,6-dimethyl-1H-pyrazolo[3,4-b]pyridin-4-yl)-3-methyl-4,5,6,7-tetrahydro-1H-pyrazolo[4,3-c]pyridin-1-yl)methyl)bicyclo[2.2.2]octan-1-yl)morpholine-3-carboxamide]", "values": [{"measurement": "IC50", "setting": "TLR8", "value": "0.07 ± 0.0074", "unit": "µM"}, {"measurement": "expression of a five-panel ISG signature", "setting": "[1]", "value": "strongly suppressed"}, {"measurement": "IC50", "setting": "TLR7", "value": "0.0084 ± 0.001", "unit": "µM"}]}
